Reference: ChEMBL document CHEMBL5653631, “A Potent and Selective ULK1 Inhibitor Suppresses Autophagy and Sensitizes Cancer Cells to Nutrient Stress” (iScience, 2018)

Assays:
[1] = target: Cyclin-dependent kinase 12 (Homo sapiens) (UniProt Q9NYV4); assay: Inhibition of human recombinant CRK7 at 40 nM in presence of ATP by radiometric assay relative to control
[2] = target: Interferon-induced, double-stranded RNA-activated protein kinase (Homo sapiens) (UniProt P19525); assay: Inhibition of human recombinant PKR at 40 nM in presence of ATP by radiometric assay relative to control
[3] = target: Fibroblast growth factor receptor 3 (Homo sapiens) (UniProt P22607); assay: Inhibition of human recombinant FGFR3 at 40 nM related to control ULK1
Chain of Fibroblast growth factor receptor 3 (Homo sapiens) (P22607 23-806 limits assumed): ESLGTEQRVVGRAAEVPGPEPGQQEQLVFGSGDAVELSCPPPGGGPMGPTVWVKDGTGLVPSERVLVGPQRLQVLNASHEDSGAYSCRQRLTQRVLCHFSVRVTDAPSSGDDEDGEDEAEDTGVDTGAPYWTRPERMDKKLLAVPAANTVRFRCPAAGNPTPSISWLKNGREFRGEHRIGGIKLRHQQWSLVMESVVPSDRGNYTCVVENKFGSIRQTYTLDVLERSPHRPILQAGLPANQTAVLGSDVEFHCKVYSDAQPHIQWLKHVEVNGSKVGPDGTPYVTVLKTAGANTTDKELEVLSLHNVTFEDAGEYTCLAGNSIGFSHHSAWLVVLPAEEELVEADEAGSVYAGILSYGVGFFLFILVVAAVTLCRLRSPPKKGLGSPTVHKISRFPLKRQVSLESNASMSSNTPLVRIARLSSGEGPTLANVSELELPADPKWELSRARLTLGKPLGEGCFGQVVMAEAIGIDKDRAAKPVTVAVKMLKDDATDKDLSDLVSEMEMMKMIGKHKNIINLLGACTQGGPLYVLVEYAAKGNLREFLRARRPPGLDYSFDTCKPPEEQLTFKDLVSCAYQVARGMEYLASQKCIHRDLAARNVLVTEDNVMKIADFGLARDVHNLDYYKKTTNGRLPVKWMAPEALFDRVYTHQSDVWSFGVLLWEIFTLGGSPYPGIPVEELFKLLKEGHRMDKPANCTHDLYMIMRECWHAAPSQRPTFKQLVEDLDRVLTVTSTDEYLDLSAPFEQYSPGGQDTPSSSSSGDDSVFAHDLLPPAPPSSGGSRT

[4] = target: Glycogen synthase kinase-3 beta (Homo sapiens) (UniProt P49841); assay: Inhibition of human recombinant GSK3B at 40 nM related to control ULK1
Chain of Glycogen synthase kinase-3 beta (Homo sapiens) (P49841 whole entry, looked up, the tested form may be a part): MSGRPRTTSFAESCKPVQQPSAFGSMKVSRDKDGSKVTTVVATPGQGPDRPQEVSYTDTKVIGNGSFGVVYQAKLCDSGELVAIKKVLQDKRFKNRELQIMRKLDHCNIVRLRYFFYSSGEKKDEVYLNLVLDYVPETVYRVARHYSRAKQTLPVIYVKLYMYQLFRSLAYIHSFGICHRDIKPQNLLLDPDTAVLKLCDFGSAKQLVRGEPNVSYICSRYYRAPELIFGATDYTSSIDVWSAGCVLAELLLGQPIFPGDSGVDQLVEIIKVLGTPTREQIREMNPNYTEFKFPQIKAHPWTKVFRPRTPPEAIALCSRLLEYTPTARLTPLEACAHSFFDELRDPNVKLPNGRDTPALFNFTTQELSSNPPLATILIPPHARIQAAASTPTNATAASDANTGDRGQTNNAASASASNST

[5] = target: LIM domain kinase 1 (Homo sapiens) (UniProt P53667); assay: Inhibition of human recombinant LIMK1 at 40 nM related to control ULK1
Chain of LIM domain kinase 1 (Homo sapiens) (P53667 whole entry, looked up, the tested form may be a part): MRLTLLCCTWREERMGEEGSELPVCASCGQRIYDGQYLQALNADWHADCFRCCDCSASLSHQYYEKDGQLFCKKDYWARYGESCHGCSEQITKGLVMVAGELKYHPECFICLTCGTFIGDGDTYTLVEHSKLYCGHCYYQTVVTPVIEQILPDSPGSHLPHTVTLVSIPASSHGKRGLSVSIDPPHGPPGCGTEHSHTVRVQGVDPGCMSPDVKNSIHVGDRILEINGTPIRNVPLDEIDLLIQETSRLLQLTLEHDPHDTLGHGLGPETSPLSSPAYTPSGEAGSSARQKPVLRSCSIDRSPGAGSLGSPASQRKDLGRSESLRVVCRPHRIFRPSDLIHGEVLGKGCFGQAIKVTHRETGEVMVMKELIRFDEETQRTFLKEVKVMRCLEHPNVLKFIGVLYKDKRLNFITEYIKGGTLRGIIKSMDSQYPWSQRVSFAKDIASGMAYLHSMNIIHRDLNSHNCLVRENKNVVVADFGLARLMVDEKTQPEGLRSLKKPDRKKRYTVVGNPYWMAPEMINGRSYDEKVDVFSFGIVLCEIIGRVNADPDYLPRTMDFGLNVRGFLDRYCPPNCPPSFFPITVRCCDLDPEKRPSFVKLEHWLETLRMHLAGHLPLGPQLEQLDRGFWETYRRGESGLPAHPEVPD

[6] = target: T1, Serine/threonine-protein kinase NLK (Homo sapiens) (UniProt Q9UBE8); assay: Inhibition of human recombinant NLK at 40 nM related to control ULK1
T1 sequence (whole entry): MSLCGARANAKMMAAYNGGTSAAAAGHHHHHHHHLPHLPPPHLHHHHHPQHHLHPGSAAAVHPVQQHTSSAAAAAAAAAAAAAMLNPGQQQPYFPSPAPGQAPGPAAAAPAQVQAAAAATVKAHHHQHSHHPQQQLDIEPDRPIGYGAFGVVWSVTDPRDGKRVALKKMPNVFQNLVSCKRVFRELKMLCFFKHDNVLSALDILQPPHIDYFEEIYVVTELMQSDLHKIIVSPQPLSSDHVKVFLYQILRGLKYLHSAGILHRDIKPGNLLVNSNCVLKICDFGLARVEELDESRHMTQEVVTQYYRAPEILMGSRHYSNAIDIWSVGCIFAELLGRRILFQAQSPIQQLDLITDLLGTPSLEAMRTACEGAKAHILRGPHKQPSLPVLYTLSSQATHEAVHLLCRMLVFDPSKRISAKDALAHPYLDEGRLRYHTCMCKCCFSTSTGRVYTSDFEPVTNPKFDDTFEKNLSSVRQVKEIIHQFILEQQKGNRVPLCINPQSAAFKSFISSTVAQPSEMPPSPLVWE

[7] = target: Cyclin-dependent kinase 18 (Homo sapiens) (UniProt Q07002); assay: Inhibition of human recombinant PCTAIRE3 at 15 nM related to control ULK1
Chain of Cyclin-dependent kinase 18 (Homo sapiens) (Q07002 whole entry): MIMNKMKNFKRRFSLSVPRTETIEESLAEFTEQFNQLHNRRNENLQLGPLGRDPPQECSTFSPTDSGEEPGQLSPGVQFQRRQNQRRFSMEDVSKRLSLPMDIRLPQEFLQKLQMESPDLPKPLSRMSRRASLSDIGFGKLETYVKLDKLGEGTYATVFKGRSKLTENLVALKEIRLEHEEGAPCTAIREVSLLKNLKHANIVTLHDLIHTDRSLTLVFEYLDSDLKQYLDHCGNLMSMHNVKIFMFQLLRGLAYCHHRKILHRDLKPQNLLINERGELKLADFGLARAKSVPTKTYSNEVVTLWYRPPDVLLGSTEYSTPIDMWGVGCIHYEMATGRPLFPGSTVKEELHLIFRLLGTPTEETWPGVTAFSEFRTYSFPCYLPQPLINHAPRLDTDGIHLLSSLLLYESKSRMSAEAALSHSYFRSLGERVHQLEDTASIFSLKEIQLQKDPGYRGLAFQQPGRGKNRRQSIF

[8] = target: T2, G protein-coupled receptor kinase 3 (Homo sapiens) (UniProt P35626); assay: Inhibition of human recombinant BARK2 at 500 nM in presence of ATP by radiometric assay relative to control
T2 sequence (whole entry): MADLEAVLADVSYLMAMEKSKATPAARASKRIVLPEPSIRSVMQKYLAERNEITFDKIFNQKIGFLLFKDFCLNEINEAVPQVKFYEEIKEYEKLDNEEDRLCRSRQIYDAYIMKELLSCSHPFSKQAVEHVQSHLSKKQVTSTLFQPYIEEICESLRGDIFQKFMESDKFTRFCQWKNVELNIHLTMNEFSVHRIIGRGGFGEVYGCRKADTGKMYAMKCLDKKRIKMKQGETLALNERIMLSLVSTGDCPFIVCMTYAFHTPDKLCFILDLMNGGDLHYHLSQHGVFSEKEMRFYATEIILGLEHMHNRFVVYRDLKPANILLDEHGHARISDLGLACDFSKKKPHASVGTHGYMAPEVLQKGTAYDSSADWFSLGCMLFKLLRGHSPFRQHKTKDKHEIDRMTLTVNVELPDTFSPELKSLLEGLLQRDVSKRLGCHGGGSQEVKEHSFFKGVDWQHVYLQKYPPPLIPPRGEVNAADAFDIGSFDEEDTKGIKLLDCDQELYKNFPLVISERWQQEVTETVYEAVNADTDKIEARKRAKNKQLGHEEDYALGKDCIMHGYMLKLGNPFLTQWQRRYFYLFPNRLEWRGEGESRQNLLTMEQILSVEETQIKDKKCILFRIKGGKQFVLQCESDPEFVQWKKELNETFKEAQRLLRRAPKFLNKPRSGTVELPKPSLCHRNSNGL
How it was run: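 Part of a radiometric in vitro activity panel of 327 recombinant human kinases. Each kinase was tested in duplicate at one inhibitor concentration. Activity remaining was expressed as a percentage of the vehicle control, and percent inhibition was taken as 100 minus that value.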

[9] = target: Glycogen synthase kinase-3 beta (Homo sapiens) (UniProt P49841); assay: Inhibition of human recombinant GSK3B at 500 nM in presence of ATP by radiometric assay relative to control
[10] = target: Platelet-derived growth factor receptor beta (Homo sapiens) (UniProt P09619); assay: Inhibition of human recombinant PDGFRb at 500 nM in presence of ATP by radiometric assay relative to control
Chain of Platelet-derived growth factor receptor beta (Homo sapiens) (P09619 whole entry): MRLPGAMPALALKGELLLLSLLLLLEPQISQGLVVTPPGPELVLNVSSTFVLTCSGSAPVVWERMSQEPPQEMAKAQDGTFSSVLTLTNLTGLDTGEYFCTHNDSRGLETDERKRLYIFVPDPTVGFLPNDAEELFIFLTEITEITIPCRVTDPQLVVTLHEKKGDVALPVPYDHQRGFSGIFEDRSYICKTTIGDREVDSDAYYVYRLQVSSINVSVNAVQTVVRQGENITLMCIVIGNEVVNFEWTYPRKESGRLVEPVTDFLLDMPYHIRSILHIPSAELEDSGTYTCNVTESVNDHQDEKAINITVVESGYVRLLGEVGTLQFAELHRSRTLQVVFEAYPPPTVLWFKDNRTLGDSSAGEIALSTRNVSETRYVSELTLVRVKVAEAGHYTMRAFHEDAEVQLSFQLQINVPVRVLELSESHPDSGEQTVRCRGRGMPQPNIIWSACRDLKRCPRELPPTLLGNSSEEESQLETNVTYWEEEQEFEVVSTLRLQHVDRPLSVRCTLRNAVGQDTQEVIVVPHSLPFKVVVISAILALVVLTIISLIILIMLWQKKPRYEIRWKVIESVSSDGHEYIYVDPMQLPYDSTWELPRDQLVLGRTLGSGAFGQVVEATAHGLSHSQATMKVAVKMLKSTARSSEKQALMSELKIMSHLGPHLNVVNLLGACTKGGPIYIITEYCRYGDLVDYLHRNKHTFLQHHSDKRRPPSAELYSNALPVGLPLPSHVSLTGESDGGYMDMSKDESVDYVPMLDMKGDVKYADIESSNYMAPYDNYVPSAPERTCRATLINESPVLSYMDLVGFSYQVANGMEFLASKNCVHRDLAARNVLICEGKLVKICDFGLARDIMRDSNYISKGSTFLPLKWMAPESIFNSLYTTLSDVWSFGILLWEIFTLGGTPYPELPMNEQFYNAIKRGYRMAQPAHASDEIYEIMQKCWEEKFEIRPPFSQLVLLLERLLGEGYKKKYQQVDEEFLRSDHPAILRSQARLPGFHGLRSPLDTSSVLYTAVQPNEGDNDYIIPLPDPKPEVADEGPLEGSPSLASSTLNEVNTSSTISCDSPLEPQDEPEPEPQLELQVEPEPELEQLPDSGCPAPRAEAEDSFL

[11] = target: T3, Ephrin type-A receptor 3 (Homo sapiens) (UniProt P29320); assay: Inhibition of human recombinant EphA3 at 500 nM related to control ULK1
T3 sequence (whole entry): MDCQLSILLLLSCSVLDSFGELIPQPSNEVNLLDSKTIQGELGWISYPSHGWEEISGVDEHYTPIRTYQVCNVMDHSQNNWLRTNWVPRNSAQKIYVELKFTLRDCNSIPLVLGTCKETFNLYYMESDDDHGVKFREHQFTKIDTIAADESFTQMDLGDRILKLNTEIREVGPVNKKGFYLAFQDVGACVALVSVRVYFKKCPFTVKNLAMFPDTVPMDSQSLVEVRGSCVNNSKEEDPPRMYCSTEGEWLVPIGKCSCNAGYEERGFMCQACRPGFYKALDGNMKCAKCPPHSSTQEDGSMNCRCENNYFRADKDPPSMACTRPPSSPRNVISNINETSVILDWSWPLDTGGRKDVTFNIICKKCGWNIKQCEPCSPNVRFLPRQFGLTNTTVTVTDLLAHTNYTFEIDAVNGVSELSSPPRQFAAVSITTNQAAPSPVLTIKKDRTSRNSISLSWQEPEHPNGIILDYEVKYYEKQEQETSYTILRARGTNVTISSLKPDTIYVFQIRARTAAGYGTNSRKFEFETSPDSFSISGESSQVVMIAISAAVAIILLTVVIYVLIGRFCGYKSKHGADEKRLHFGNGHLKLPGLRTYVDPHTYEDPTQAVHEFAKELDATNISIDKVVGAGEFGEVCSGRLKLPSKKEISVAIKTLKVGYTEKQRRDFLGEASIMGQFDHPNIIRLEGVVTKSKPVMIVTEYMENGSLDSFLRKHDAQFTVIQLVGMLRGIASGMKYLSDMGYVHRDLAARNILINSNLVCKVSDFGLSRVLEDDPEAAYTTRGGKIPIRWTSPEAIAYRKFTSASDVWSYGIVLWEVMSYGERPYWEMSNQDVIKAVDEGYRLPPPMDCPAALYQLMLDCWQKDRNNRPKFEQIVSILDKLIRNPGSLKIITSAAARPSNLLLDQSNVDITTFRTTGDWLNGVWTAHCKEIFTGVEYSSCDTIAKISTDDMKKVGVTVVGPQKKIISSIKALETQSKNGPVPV

Chain of Cyclin-dependent kinase 12 (Homo sapiens) (Q9NYV4 whole entry, looked up): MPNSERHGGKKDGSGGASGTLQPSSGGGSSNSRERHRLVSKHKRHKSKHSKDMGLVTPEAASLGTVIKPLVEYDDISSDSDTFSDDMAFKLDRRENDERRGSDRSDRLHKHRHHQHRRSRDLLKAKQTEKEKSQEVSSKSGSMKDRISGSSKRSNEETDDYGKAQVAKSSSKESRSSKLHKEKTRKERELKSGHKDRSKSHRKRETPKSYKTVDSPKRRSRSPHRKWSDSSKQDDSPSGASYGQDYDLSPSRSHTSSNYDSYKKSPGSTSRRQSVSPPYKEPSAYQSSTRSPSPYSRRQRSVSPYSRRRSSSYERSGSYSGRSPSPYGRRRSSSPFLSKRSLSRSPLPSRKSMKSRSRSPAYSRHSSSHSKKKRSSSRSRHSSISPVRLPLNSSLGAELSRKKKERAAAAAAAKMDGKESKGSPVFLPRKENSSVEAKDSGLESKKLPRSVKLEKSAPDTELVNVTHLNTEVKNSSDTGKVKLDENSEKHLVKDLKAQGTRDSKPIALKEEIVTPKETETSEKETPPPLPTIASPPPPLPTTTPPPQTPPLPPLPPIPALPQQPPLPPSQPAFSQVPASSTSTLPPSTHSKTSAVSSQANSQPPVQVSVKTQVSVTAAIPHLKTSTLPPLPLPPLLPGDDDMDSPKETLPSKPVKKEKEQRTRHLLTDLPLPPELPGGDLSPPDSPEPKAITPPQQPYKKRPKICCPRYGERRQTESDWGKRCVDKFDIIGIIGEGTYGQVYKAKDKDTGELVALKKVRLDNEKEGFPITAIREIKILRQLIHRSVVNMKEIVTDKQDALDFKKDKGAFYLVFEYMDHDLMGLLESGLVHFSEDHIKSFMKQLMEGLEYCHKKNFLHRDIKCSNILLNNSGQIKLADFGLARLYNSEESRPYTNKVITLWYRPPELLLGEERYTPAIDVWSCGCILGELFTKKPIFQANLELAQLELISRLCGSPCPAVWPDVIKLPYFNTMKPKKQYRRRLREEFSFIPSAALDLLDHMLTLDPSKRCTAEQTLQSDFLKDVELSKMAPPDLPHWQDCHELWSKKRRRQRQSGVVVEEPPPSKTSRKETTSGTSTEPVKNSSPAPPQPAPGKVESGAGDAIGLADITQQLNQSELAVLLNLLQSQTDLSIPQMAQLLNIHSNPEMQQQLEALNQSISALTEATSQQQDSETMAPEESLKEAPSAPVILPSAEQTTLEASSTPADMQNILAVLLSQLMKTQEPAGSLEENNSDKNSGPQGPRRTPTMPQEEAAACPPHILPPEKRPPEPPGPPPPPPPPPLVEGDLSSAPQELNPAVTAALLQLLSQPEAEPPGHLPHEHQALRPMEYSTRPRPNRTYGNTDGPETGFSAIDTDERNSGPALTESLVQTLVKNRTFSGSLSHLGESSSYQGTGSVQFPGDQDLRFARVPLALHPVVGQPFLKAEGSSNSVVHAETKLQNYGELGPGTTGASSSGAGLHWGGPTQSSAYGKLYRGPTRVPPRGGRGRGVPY

O=C(N[C@@H](C1CC1)C(F)(F)F)c1cc(-c2cnn3cc(-c4ccc(F)cc4)cnc23)cs1
inhibition [1]: 7%
inhibition [2]: 0%
fold change (FC) [3]: 0
fold change (FC) [4]: 0
fold change (FC) [5]: 0.21
fold change (FC) [6]: 0.64

CC(C)[C@H](NC(=O)c1cc(-c2cnn3cc(-c4ccc(OCCN5CCCCC5)cc4)cnc23)cs1)C(F)(F)F
fold change (FC) [7]: 0.76

CNC(=O)c1ccccc1Oc1nc(Nc2cc(OC)c(OC)c(OC)c2)ncc1Br
inhibition [8]: 7%
inhibition [9]: 0%
inhibition [10]: 0%
fold change (FC) [11]: 0.15
